Common to all, as to format: functional
Assay [1] has as its system Escherichia coli. The assay is described as follows: Antimicrobial activity against Escherichia coli after 24 hrs by spectrophotometry. The method, boiled down: (§1)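 Broth MIC read turbidimetrically. Bacteria were pre-cultured 24 h at 37 °C in LB, then held at 4 °C. Compounds active in an agar-well pre-screen (20 mg/ml DMSO, 100 µl per well, 37 °C 24 h) went forward. Dilutions of 1, 5, 10, 15 and 20 mg/ml DMSO from stock were made up to 10 ml LB and inoculated with 10 µl suspension. Triplicate tubes, 37 °C for 24 h, spectrophotometric growth read-out.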

In assay [2] the test system is Bacillus thuringiensis. Description: Ratio of tetracycline MIC to compound MIC for Bacillus thuringiensis.
In assay [3] the test system is Escherichia coli. Description: Ratio of tetracycline MIC to compound MIC for Escherichia coli.
For assay [4], the system named is Bacillus thuringiensis. Description: Antimicrobial activity against Bacillus thuringiensis after 24 hrs by spectrophotometry. The method, boiled down:
as §1

Each structure is given as a SMILES string. Values after ≈ are worked out from the molar mass of the structure shown. Active and inactive are the calls of the source. The calls are words filed in the database; no cut-off is given here.

On to `CCOC(=O)C1C(c2ccc(Cl)cc2)NC(=O)NC1(O)C(F)(F)F` (stereo not given), for which the MIC with Escherichia coli [1] and against Bacillus thuringiensis [4] was not below 15 mg/mL in each case. Besides, the Ratio with Bacillus thuringiensis [2] and in the assay with Escherichia coli [3] was 6 throughout.
As to `CCOC(=O)C1C(c2ccccc2)NC(=S)NC1(O)C(F)(F)F` (stereo not given), the MIC in the assay with Escherichia coli [1] and in the assay with Bacillus thuringiensis [4] was not below 15 mg/mL each time. In addition, the Ratio in the assay on Bacillus thuringiensis [2] and in the assay with Escherichia coli [3] was 6 each time.
For the molecule `CCOC(=O)C1C(c2ccc(OC)cc2)NC(=S)NC1(O)C(F)(F)F` (stereo not given), the MIC with Escherichia coli [1] and in the assay with Bacillus thuringiensis [4] was not below 15 mg/mL each time. Also, the Ratio with Bacillus thuringiensis [2] and with Escherichia coli [3] was 6 each time.
On to `CCOC(=O)C1C(c2ccc([N+](=O)[O-])cc2)NC(=O)NC1(O)C(F)(F)F` (stereo not given), for which the outcome with Escherichia coli [1] and in the assay with Bacillus thuringiensis [4] was inactive.
Turning to `CCOC(=O)C1C(c2ccccc2)NC(=O)NC1(O)C(F)(F)F` (stereo not given), the result in the assay with Escherichia coli [1] and in the assay with Bacillus thuringiensis [4] was inactive.
For the molecule `CCOC(=O)C1C(c2ccc(O)cc2)NC(=S)NC1(O)C(F)(F)F` (stereo not given), the MIC in the assay with Escherichia coli [1] and with Bacillus thuringiensis [4] was not below 20 mg/mL in each case. For the same molecule, the Ratio with Bacillus thuringiensis [2] and with Escherichia coli [3] was 6 throughout.
Take `CCOC(=O)C1C(c2ccc(Cl)cc2)N=C(S)NC1(O)C(F)(F)F` (stereo not given): the outcome with Escherichia coli [1] and in the assay on Bacillus thuringiensis [4] was inactive.
For the molecule `CCOC(=O)C1C(c2cccs2)NC(=O)NC1(O)C(F)(F)F` (stereo not given), the minimum inhibitory concentration (MIC) against Escherichia coli [1] and against Bacillus thuringiensis [4] was not below 20 mg/mL in each case. Also, the Ratio with Bacillus thuringiensis [2] and in the assay with Escherichia coli [3] was 6 each time.
In the assay with Bacillus thuringiensis [4], `CN(C)[C@@H]1C(O)=C(C(N)=O)C(=O)[C@@]2(O)C(O)=C3C(=O)c4c(O)cccc4[C@@](C)(O)[C@H]3C[C@@H]12` [TETRACYCLINE] displayed a minimum inhibitory concentration (MIC) of 75 mg/mL (≈ 169 mM).
As for `CCOC(=O)C1C(c2ccc(O)cc2)NC(=O)NC1(O)C(F)(F)F` (stereo not given), the MIC against Escherichia coli [1] and against Bacillus thuringiensis [4] was not below 20 mg/mL throughout. Moreover, the Ratio in the assay with Bacillus thuringiensis [2] and in the assay on Escherichia coli [3] was 6 throughout.
In the case of `CCOC(=O)C1C(c2ccc(F)cc2)NC(=S)NC1(O)C(F)(F)F` (stereo not given), the result with Escherichia coli [1] and in the assay with Bacillus thuringiensis [4] was inactive.
Regarding `CCOC(=O)C1C(c2ccc(C)cc2)NC(=S)NC1(O)C(F)(F)F` (stereo not given), the MIC with Escherichia coli [1] and in the assay on Bacillus thuringiensis [4] was not below 20 mg/mL each time. Besides, the Ratio in the assay with Bacillus thuringiensis [2] and in the assay on Escherichia coli [3] was 6 in each case.
Regarding `CCOC(=O)C1C(c2ccc(C)cc2)NC(=O)NC1(O)C(F)(F)F` (stereo not given), the MIC against Escherichia coli [1] and against Bacillus thuringiensis [4] was not below 20 mg/mL throughout. Also, the Ratio with Bacillus thuringiensis [2] and in the assay on Escherichia coli [3] was 6 throughout.
For the molecule `CCOC(=O)C1C(c2ccc(N(C)C)cc2)NC(=S)NC1(O)C(F)(F)F` (stereo not given), the MIC in the assay with Escherichia coli [1] and against Bacillus thuringiensis [4] was not below 20 mg/mL throughout. The Ratio with Bacillus thuringiensis [2] and with Escherichia coli [3] was 6 throughout.
